From ChEMBL document CHEMBL4024801, “Synthesis and Structure-Activity Relationship (SAR) Studies of Novel Pyrazolopyridine Derivatives as Inhibitors of Enterovirus Replication” (J Med Chem, 2018)

Columns and labels:
Enterovirus A71 = test: Antiviral activity against Enterovirus A71 infected in monkey LLC-MK2 cells assessed as protection against virus-induced cytopathic effect after 3 to 4 days by crystal violet staining-based spectrophotometric method; format: functional, cell-based; conditions: Enterovirus A
In short: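 EV-A71 was tested in LLC-MK2 cells grown in DMEM with 10% FBS, penicillin, streptomycin and glutamine, at a low MOI preset to give full CPE in 3–4 days. Compound was dissolved in DMSO and diluted 2-fold, in triplicate. Cells were fixed with formaldehyde when control CPE was maximal, then stained with crystal violet and read at OD590. EC50 came from a 7-point four-parameter or sigmoidal fit.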

Coxsackievirus B3 = test: Antiviral activity against Coxsackievirus B3 infected in human HeLa-RW cells assessed as protection against virus-induced cytopathic effect after 3 to 4 days by crystal violet staining-based spectrophotometric method; format: functional, cell-based; conditions: Enterovirus B
In short: (§1)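 HeLa-RW cells grown in DMEM with penicillin, streptomycin, glutamine and 10% FBS. They were infected at a low MOI pre-set to give full CPE in 3-4 days. Compound in DMSO was added as serial 2-fold dilutions (7 points), each in triplicate. When control CPE was maximal, cells were fixed with 4% formaldehyde, stained with 0.25% crystal violet and read at OD590. EC50 came from a four-parameter or sigmoidal fit.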

Poliovirus 1 = test: Antiviral activity against Poliovirus 1 infected in human HeLa-RW cells assessed as protection against virus-induced cytopathic effect after 3 to 4 days by crystal violet staining-based spectrophotometric method; format: functional, cell-based; conditions: Enterovirus C; in short: as §1
Poliovirus 3 = test: Antiviral activity against Poliovirus 3 infected in human HeLa-RW cells assessed as protection against virus-induced cytopathic effect after 3 to 4 days by crystal violet staining-based spectrophotometric method; format: functional, cell-based; conditions: Enterovirus C; in short: as §1
LLC-MK2 = test: Cytotoxicity against monkey LLC-MK2 cells after 3 to 4 days by crystal violet staining-based spectrophotometric method; format: cell-based, Macaca mulatta; conditions: rhesus monkey
In short: (§2)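 Uninfected cells (HeLa-RW or LLC-MK2, in DMEM with penicillin, streptomycin, glutamine and 10% FBS) were exposed to serial 2-fold compound dilutions for the same period as the CPE assay. They were then fixed with formaldehyde, stained with crystal violet and read by OD590 spectrophotometry to derive CC50. Values are means ± s.d. of 3 experiments, or the average of triplicates in one.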

[1] = Cytotoxicity against human HeLa-RW cells after 3 to 4 days by crystal violet staining-based spectrophotometric method; format: cell-based; conditions: hela-rw; in short: as §2
[2] = Selectivity index, ratio of CC50 for monkey LLC-MK2 cells to EC50 for Enterovirus A71; format: toxicity; conditions: read-out: Ratio CC50/EC50
In short: (§3)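 LLC-MK2 cells in DMEM with 10% FBS were used for both arms. For EC50, cells were infected with EV-A71 at a low MOI giving full CPE in 3–4 days and exposed to 2-fold compound dilutions, in triplicate. For CC50, uninfected cells got 2-fold dilutions for the same period. Both arms were formaldehyde-fixed, crystal violet-stained and read at OD590.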

[3] = Selectivity index, ratio of CC50 for human HeLa-RW cells to EC50 for Coxsackievirus B3; format: toxicity; conditions: read-out: Ratio CC50/EC50
In short: as §3, with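 “HeLa-RW” for “LLC-MK2”, “CVB3-H3” for “EV-A71”, “triplicate, with a 7-point fit.” for “triplicate.”, “fixed,” for “formaldehyde-fixed,”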

| SMILES | EC50 (Enterovirus A71) | EC50 (Coxsackievirus B3) | EC50 (Poliovirus 1) | EC50 (Poliovirus 3) | CC50 (LLC-MK2) | CC50 [1] | selectivity ratio [2] | selectivity ratio [3] |
| --- | --- | --- | --- | --- | --- | --- | --- | --- |
| CC(C)n1ncc2c(C(=O)Nc3cccc(F)c3)cc(-c3cccs3)nc21 | 2.4 µM | 0.8 µM | > 25 µM | > 25 µM | > 200 µM | > 200 µM | > 83.3 | > 250 |
| CC(C)n1ncc2c(C(=O)Nc3ccccc3S(N)(=O)=O)cc(-c3cccs3)nc21 | 2.5 µM | 2.6 µM | > 25 µM | > 25 µM | 25 µM | 10 µM | 10 | 3.8 |
| CC(C)n1ncc2c(C(=O)Nc3cccc(S(=O)(=O)N(C)C)c3)cc(-c3cccs3)nc21 | 0.8 µM | 1 µM | > 10 µM | > 10 µM | > 200 µM | 12 µM | > 250 | 12 |
| CC(C)n1ncc2c(C(=O)Nc3ncccn3)cc(-c3cccs3)nc21 | 0.5 µM | 0.6 µM | > 10 µM | > 10 µM | 75 µM | 37.5 µM | 150 | 62.5 |
| CC(C)n1ncc2c(C(=O)Nc3ncccn3)cc(-c3ccsc3)nc21 | 1.2 µM | 1.2 µM | > 10 µM | > 10 µM | 50 µM | 40 µM | 41.7 | 33.3 |
| CC(C)n1ncc2c(C(=O)Nc3cccnc3)cc(-c3ccsc3)nc21 | 2.4 µM | 0.6 µM | > 10 µM | > 10 µM | 37 µM | 18 µM | 15.4 | 30 |
| CC(C)n1ncc2c(C(=O)Nc3ccncn3)cc(-c3cccs3)nc21 | 0.5 µM | 0.6 µM | > 10 µM | > 10 µM | 50 µM | 20 µM | 100 | 33.3 |
| CNS(=O)(=O)c1cccc(NC(=O)c2cc(-c3cccs3)nc3c2cnn3C(C)C)c1 | 0.7 µM | 0.5 µM | > 10 µM | > 10 µM | 25 µM | 12 µM | 35.7 | 24 |
| CC(C)n1ncc2c(C(=O)Nc3c(F)cc(F)cc3F)cc(-c3cccs3)nc21 | 3 µM | 1.8 µM | > 25 µM | > 25 µM | > 200 µM | > 200 µM | > 66.7 | > 111 |
| CC(C)n1ncc2c(C(=O)Nc3ccc(S(C)(=O)=O)cc3)cc(-c3cccs3)nc21 | 0.5 µM | 1 µM | > 10 µM | > 10 µM | 50 µM | 200 µM | 100 | 200 |
| CC(C)n1ncc2c(C(=O)Nc3ccccn3)cc(-c3cccs3)nc21 | 0.5 µM | 0.8 µM | > 10 µM | > 10 µM | > 200 µM | > 200 µM | > 400 | > 250 |
| CC(C)n1ncc2c(C(=O)Nc3ccncc3)cc(-c3cccs3)nc21 | 0.4 µM | 0.6 µM | > 10 µM | > 10 µM | 6.3 µM | 6 µM | 15.8 | 10 |
| CC(C)n1ncc2c(C(=O)Nc3ccncn3)cc(-c3ccsc3)nc21 | 0.8 µM | 1.2 µM | > 10 µM | > 10 µM | > 200 µM | > 200 µM | > 250 | > 167 |
| CC(C)n1ncc2c(C(=O)Nc3ccccn3)cc(-c3ccsc3)nc21 | 0.8 µM | 1.2 µM | > 10 µM | > 10 µM | 25 µM | 18 µM | 31.3 | 15 |
